Legend:
Format in all cases: cell-based
[1] = tested on: doxorubicin-sensitive Colo 205 human colonic adenocarcinoma cells; test: MTT assay for cytotoxic effect, Colo 205; conditions: read-out: IC50 (μM), 72 h Colo 205
Procedure, shortened: (§1)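 Colo 205 and Colo 320/MDR-LRP were kept in RPMI 1640 with 10% heat-inactivated FBS, 2 mM L-glutamine, 1 mM Na-pyruvate and 10 mM HEPES, and detached with Trypsin-Versene. 1x10^4 cells per well went onto 2-fold serial compound dilutions (100 to 0.195 µM; DMSO stocks) for 72 h at 37 °C. Then MTT 4 h, SDS/0.01 M HCl overnight, OD 540/630 nm. IC50 from growth inhibition versus cell and medium controls. SF uses the MRC-5 IC50 from the same assay.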

[2] = tested on: multidrug resistant Colo 320/MDR-LRP human colonic adenocarcinoma cells; test: MTT assay for cytotoxic effect, Colo 320
Procedure, shortened: as §1

[3] = tested on: MRC-5 non-cancerous human embryonal lung fibroblast cells; test: MTT assay for cytotoxic effect, MRC-5; conditions: read-out: IC50 (μM), 72 h MRC-5
Procedure, shortened: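 MRC-5 fibroblasts were grown in EMEM with 10% heat-inactivated FBS and seeded 24 h at 37 °C, 5% CO2. Medium was then replaced by 2-fold serial compound dilutions (100 to 0.195 µM; 10 mM DMSO stocks), 72 h at 37 °C. MTT for 4 h, then SDS in 0.01 M HCl overnight. OD read at 540/630 nm. IC50 from % growth inhibition relative to cell and medium controls.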

N.N.[Cl][Pt][Cl] [Cisplatin, reference compound]
IC50 [1]: 31.9 ± 2.17 µM
SF(320) selectivity factor ([2]; SF(320) = IC50 MRC-5/IC50 Colo 320): 3
IC50 ([2]; read-out: IC50 (μM), 72 h Colo 320, 72 h, MTT): 4.81 ± 0.68 µM
IC50 [3]: 12.4 ± 0.367 µM

Source: publication PMC6635014 (Dalton transactions (Cambridge, England : 2003), 2019)
